ChEMBL document CHEMBL2412990, “Synthesis and pharmacological evaluation of new N-phenylpiperazine derivatives designed as homologues of the antipsychotic lead compound LASSBio-579” (Eur J Med Chem, 2013)
Activity calls are given as the source filed them. The rule behind the calls is not given here.

Legend:
Mus musculus [1] = assay: Antipsychotic activity in CF1 mouse assessed as prevention of apomorphine-induced climbing behaviour at 15 mg/kg, po administered 30 mins prior apomorphine challenge measured 5 to 30 mins post challenge; type: functional, organism-based; design: dose 15 mg/kg
How it was run: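 Male CF1 mice (25-35 g), given the drug orally (10 ml/kg, fasted 2 h) and then kept in metal-bar cages for 30 min. Apomorphine 4 mg/kg was then given s.c. Climbing was scored 0-4 for 1 min at 5, 10, 15, 20, 25 and 30 min, and the scores were summed per animal as a climbing index. n = 8-9. One-way ANOVA with Student-Newman-Keuls post hoc test.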

Mus musculus [2] = assay: Antipsychotic activity in CF1 mouse assessed as prevention of ketamine-induced hyperlocomotion at 1 mg/kg, po administered 30 mins prior ketamine challenge measured for 20 mins post challenge; type: functional, organism-based; design: dose 1 mg/kg
How it was run: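 Male CF1 mice, dosed orally (10 ml/kg, fasted 2 h) and placed at the centre of the apparatus in a dimly lit room. Ketamine 10 mg/kg was given s.c. 30 min later. A blinded observer counted square crossings over 20 min. n = 7-8. One-way ANOVA with Student-Newman-Keuls post hoc test.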

Mus musculus [3] = assay: Antipsychotic activity in CF1 mouse assessed as prevention of ketamine-induced hyperlocomotion at 0.01 mg/kg, po administered 30 mins prior ketamine challenge measured for 20 mins post challenge; type: functional, organism-based; design: dose 0.01 mg/kg
How it was run: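 Mice were pretreated (reference drug orally after 2 h fast; test compound i.p.) and placed in the arena centre. Ketamine 10 mg/kg s.c. was given 30 min later. A blinded observer counted total square crossings over 20 min in a dimly lit room. n = 7–8. Analysed by one-way ANOVA with Newman-Keuls post hoc test.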

Mus musculus [4] = assay: Antipsychotic activity in CF1 mouse assessed as prevention of apomorphine-induced climbing behaviour at 0.5 mg/kg, po administered 30 mins prior apomorphine challenge measured 5 to 30 mins post challenge; type: functional, organism-based; design: dose 0.5 mg/kg
How it was run: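 Reference drug given orally to mice fasted 2 h. Apomorphine 4 mg/kg s.c. was given 30 min later. Climbing was scored 0–4 at 5-min intervals up to 30 min and summed as the climbing index. n = 8–9. Analysed by one-way ANOVA with Newman-Keuls post hoc test.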

[5] = molecular target: T1, 5-hydroxytryptamine receptor 1A (Rattus norvegicus) (UniProt P19327); assay: Antagonist activity at 5HT1A receptor in rat brain hippocampal membranes assessed as inhibition of [3H]-8-OH-DPAT binding to receptor after 15 mins by competition assay in presence of GTP; type: cell membranes
T1 sequence (whole entry): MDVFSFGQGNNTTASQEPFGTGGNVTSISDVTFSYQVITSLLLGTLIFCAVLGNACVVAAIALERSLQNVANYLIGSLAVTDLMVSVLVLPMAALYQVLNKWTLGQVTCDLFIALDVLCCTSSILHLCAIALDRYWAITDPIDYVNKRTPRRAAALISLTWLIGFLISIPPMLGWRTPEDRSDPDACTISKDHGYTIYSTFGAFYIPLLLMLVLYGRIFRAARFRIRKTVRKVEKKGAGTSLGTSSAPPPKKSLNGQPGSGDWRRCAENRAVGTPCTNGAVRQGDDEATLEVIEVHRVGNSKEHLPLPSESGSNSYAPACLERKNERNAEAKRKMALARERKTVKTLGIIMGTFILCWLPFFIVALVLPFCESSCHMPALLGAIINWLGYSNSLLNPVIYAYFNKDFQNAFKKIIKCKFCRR

[6] = molecular target: T1, 5-hydroxytryptamine receptor 1A (Rattus norvegicus); assay: Antagonist activity at 5HT1A receptor in rat brain hippocampal membranes assessed as inhibition of [3H]-8-OH-DPAT binding to receptor after 15 mins by competition assay in absence of GTP; type: cell membranes
How it was run: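 Hippocampal membranes, 40 µg protein, incubated with 1 nM [3H]-8-OH-DPAT at 37 °C for 15 min under yellow light. Buffer was 50 mM Tris-HCl pH 7.4 with 1 mM CaCl2, 1 mM MnCl2 and pargyline. Non-specific binding was defined with 5-HT. Filters were soaked in 0.5% polyethyleneimine. IC50 came from nonlinear regression fitted with one or two sites. Ki by Cheng-Prusoff, using Kd from saturation experiments.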

[7] = molecular target: 5-hydroxytryptamine receptor 2A (Rattus norvegicus) (UniProt P14842); assay: Antagonist activity at 5HT2A receptor in rat brain cortical membranes assessed as inhibition of [3H]-ketanserin binding to receptor after 15 mins by competition assay in presence of GTP; type: cell membranes
Sequence of 5-hydroxytryptamine receptor 2A (Rattus norvegicus) (P14842 whole entry): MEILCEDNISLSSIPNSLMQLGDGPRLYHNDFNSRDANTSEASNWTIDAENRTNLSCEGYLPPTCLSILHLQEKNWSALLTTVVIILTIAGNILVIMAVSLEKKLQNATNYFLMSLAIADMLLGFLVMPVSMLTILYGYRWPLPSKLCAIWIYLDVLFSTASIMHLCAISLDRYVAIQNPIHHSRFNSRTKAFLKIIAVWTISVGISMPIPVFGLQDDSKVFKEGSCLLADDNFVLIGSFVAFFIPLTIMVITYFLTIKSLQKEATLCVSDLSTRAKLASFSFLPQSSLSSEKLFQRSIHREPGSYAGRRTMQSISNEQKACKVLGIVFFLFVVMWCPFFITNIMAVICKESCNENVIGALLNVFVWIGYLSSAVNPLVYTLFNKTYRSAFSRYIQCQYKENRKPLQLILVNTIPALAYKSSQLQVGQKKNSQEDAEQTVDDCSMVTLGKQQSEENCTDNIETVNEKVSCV
How it was run: (§1)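 Rat cortical membranes, 150 µg protein, with 1 nM [3H]-ketanserin and 100 nM prazosin in 50 mM Tris-HCl pH 7.4, 37 °C, 15 min. Non-specific binding was defined with ketanserin. For the GTP shift, paired competition curves were run without and with guanylyl nucleotide (0.1 mM Gpp(NH)p or 1 mM GTP).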

[8] = molecular target: 5-hydroxytryptamine receptor 2A (Rattus norvegicus) (UniProt P14842); assay: Antagonist activity at 5HT2A receptor in rat brain cortical membranes assessed as inhibition of [3H]-ketanserin binding to receptor after 15 mins by competition assay in absence of GTP; type: cell membranes; how it was run: as §1

SMILES: CN1CCN(C2=Nc3cc(Cl)ccc3Nc3ccccc32)CC1
- Activity (Mus musculus [1]): Active
- Activity (Mus musculus [2]): Active

SMILES: O=C(CCCN1CCC(O)(c2ccc(Cl)cc2)CC1)c1ccc(F)cc1
- Activity (Mus musculus [3]): inactive
- Activity (Mus musculus [4]): Active

SMILES: COc1ccccc1N1CCN(CCN(C(=O)c2ccc(F)cc2)c2ccccn2)CC1
- inhibition [5]: Active
- inhibition [6]: Active

SMILES: O=C(c1ccc(F)cc1)C1CCN(CCn2c(=O)[nH]c3ccccc3c2=O)CC1
- inhibition [7]: Active
- inhibition [8]: Active
